Source: PubChem BioAssay
Rows were chosen to be rich in hits. Some 3.1% of all compounds tested hit in one or more screens of this group.
GalR3 antag: blocks the human galanin receptor 3; 0.44% of 360,000 active; inhibition, % at 3 µM; O60755; HEK293 GalR3-CNG cAMP membrane potential fluorescence; galR3 body fused to GalR1 C-terminus;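 active = inhibition above the screen-wide average plus 3 SD, cut at about 13% in these data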;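 note: forskolin and galanin both at EC90 stimulate the cells; cAMP rise reported by CNG channel membrane potential dye signal; 0% = forskolin plus galanin with DMSO and 100% = forskolin alone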
OX1R antag-1: blocks the human orexin 1 receptor | O43613 | OX1R-expressing cells, FRET antagonist read-out | AID 485270 | 1.8% of 330,000 active | inhibition, % at 6.6 µM; in the data active = inhibition mostly above about 38%, no sharp cut-off; inactive = mostly below about 40%;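 note: 0% = agonist challenge alone and 100% = reference antagonist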
Target sequence (O43613 whole entry, looked up): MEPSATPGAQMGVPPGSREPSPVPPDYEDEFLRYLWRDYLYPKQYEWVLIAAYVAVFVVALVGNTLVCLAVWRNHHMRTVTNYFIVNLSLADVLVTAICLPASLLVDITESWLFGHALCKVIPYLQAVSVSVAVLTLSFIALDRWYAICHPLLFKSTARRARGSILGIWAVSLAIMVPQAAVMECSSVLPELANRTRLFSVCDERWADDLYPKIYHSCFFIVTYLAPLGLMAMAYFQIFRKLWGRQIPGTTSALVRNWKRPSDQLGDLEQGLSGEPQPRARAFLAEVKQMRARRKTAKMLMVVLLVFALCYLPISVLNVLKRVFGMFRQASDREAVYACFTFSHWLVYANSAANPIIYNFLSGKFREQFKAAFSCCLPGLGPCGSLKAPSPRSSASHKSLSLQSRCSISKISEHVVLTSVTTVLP
CHO parental Ca: counter-screen for OX1R antagonists: effect in parental CHO cells; parental CHO-K1, ATP-induced calcium, Fluo-8 fluorescence; inhibition, % at 5.6 µM; 0.63% of 330,000 active; AID 463079;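 active = inhibition above that plate's mean sample inhibition plus 3 SD, cut at about 26% in these data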;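 note: 0% = ATP-challenged DMSO wells and 100% = DMSO wells without ATP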
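Test system: untransfected parental CHO cell line; also added: ATP stimulus; dosing: 5.6 µM, single dose; signal: calcium-sensitive Fluo-8 fluorescence; measure: percent inhibition of ATP-evoked calcium rise, normalized to controls; benchmarks: low control ATP plus DMSO, high control DMSO only; replication: one well per compound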
GPR7 antagonist: antagonists of human GPR7 (neuropeptides B/W receptor 1); P48145; GPR7-expressing cells, fluorescence antagonist assay; inhibition, % at 4.4 µM; 1.1% of 290,000 active; AID 1861; in the data active = inhibition above about 16%, passing the limit was not always enough;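 note: cells stimulated with the agonist NPW; 0% = agonist with vehicle and 100% = vehicle without agonist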
Target sequence (P48145 whole entry, looked up): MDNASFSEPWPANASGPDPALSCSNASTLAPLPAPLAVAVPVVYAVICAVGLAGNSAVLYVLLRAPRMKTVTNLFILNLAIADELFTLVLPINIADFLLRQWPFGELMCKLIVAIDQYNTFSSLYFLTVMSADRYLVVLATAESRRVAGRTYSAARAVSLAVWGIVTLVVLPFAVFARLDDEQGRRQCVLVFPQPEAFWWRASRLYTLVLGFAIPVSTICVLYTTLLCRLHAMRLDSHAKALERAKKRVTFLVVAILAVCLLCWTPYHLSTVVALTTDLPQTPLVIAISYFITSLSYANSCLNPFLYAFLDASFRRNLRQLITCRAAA
OX1R antag-2: blocks the human orexin 1 receptor | O43613 | CHO/OX1R cells, Fluo-8 calcium fluorescence, orexin A | inhibition, % at 5 µM | 0.43% of 330,000 active;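 active = inhibition above its plate's threshold, mean inhibition of all tested compounds on the plate plus 3 SD, cut at about 37% in these data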;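 note: 0% = orexin A challenge wells and 100% = SB-334867-A antagonist wells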
The depositor's hits bear a star; nt = not tested or not shown.

SMILES | GalR3 antag | OX1R antag-1 | CHO parental Ca | GPR7 antagonist | OX1R antag-2
O=C(NN=C1CCCCCCC1)c1ccccn1 | -2.9 | 2.6 | -3.5 | 10.9 | -15.6
CCc1ccc(N=Nc2ccc(O)c3[nH]cnc23)cc1 | -5.5 | -0.9 | 30.3 | nt | 46.5*
CSc1ccc(C(=O)NCC(c2ccco2)N(C)C)cc1[N+](=O)[O-] (stereo not drawn) | -8.1 | 46.6* | -12.1 | 2.7 | -22.9
CC(C)(C)N(Cc1ccccc1)C(=O)COC(=O)C1CC1 | -3.6 | 11.1 | -8.1 | nt | -20.7
Cc1c(NC(=O)Cn2[nH]c(=O)c3ccccc3c2=O)c(=O)n(-c2ccccc2)n1C | 4.8 | 6.5 | 4.3 | -1.2 | -7.4
Cc1oc(-c2ccc(Cl)cc2)nc1CN1CCCC(C(=O)NCc2ccccn2)C1 (stereo not drawn) | -3.8 | 8.4 | -16.4 | -6.9 | -26.6
COc1cc(/C=C2\Oc3cc(O)ccc3C2=O)ccc1O | -4.6 | 60.5* | 22.4 | nt | 33.0
On1ccccc1=S | -0.5 | 14.5 | 40.5* | nt | 36.5*
COc1ccc(N(CC(=O)NCc2cccc(OC)c2)S(=O)(=O)c2c(C)noc2C)cc1 | -6.6 | 37.6 | -14.3 | -4.3 | -15.0
Cc1cc(C)cc(NC(=O)C2CCCN(S(=O)(=O)c3c(C)noc3C)C2)c1 (stereo not drawn) | -1.6 | 72.3* | -17.4 | -8.5 | 10.7
CCCC(=O)OC[C@H]1CN(C2CCCC2)S(=O)(=O)c2c(Oc3ccccc3)cccc2O1 | -7.5 | nt | nt | nt | nt
Cc1ccc(C)c(S(=O)(=O)Nc2ccc(C(=O)N3CCC3)cc2)c1 | -8.8 | 17.2 | -7.4 | nt | -26.1
Cc1cccc(C)c1NC(=O)C1c2ccccc2OCC(=O)N1CCc1c[nH]c2ccccc12 (stereo not drawn) | -5.7 | nt | nt | nt | nt
Cc1ccc(NC(=O)NCc2ccco2)cc1[N+](=O)[O-] | -6.3 | nt | nt | nt | nt
O=C(Nc1ncccn1)c1ccc([N+](=O)[O-])cc1 | -0.6 | 58.1* | -10.1 | -2.0 | -11.8
N#CC1=C2SCC(O)(c3ccccc3)N2C(=O)CC1c1cccs1 (stereo not drawn) | -5.9 | 15.6 | -11.1 | 17.4* | -15.7
O=C(Cn1c(=O)oc2ccccc21)NCc1ccco1 | -0.7 | 14.2 | 4.0 | 17.6* | -10.1
CCN(C(=O)COC(=O)CNS(=O)(=O)c1ccc(SC)c([N+](=O)[O-])c1)C1CCCCC1 | -2.2 | 52.5* | -18.2 | nt | -15.3
CCCn1c(SCC(=O)Nc2ccc(F)c(Cl)c2)nc(O)cc1=O | -5.1 | 4.3 | 30.5* | nt | 13.3
O=C(/C(=C/c1ccc(Cl)cc1)c1nc2ccccc2[nH]1)c1cccs1 | nt | 16.0 | -3.5 | 24.9* | 25.6
COc1ccc(C(CNC(=O)c2cc(C)on2)N(C)C)cc1 (stereo not drawn) | -9.7 | 17.4 | 5.8 | -2.3 | -0.1
Cc1ccccc1C(=O)c1cccn1CC(=O)NC1CCCC(C)C1C (stereo not drawn) | -4.8 | 39.5* | 4.1 | -4.6 | 28.3
CCCc1cc(=O)oc2c3c(cc(OCC(=O)NCc4ccccn4)c12)OC(C)(C)CC3 | 16.4* | 13.4 | -15.5 | -6.2 | -16.5
Cc1ccc(Oc2ccc(Oc3ccc(C)cc3)nn2)cc1 | -3.1 | 11.7 | 27.2* | -4.9 | -10.1
COc1ccccc1-c1cc(SC)c(C#N)c(=O)o1 | 3.2 | 51.3* | 5.1 | -10.6 | -7.0
SMILES | GalR3 antag | OX1R antag-1 | CHO parental Ca | GPR7 antagonist | OX1R antag-2
Cc1cc(/C=C2\SC(=S)NC2=O)c(C)n1-c1ccc(O)cc1 | 5.3 | 2.7 | 4.7 | 8.8 | 7.4
COc1cccc(OCC(=O)Nc2ccncc2)c1 | -11.4 | 10.7 | -1.3 | 5.5 | -0.5
CCN(CC)C(=O)CSc1nc2c(sc(=S)n2CC)c(=O)n1-c1ccccc1 | -4.3 | 9.4 | -22.4 | 0.9 | -32.6
CN(CC(=O)NCc1cccs1)S(=O)(=O)c1cccc2nsnc12 | -0.3 | 50.8* | -1.2 | 0.1 | -10.6
O=[N+]([O-])c1cc(Br)c(O)c(C=Nc2ccc(N3CCOCC3)cc2)c1 | 11.8 | 65.8* | -16.3 | -10.3 | -14.3
Cc1cccnc1Nc1ncnc(N)c1[N+](=O)[O-] | -4.5 | 12.7 | 1.2 | -0.7 | -7.3
CC(=O)c1cn(-c2ccc([N+](=O)[O-])cc2)c(=O)n(C)c1=O | -4.5 | 39.4* | -7.8 | nt | -7.8
N#C/C(=C\c1ccc(N2CCOCC2)o1)C(=O)Nc1ccc(O)cc1 | -2.5 | 60.6* | 10.6 | 7.0 | 12.2
Cc1cccc(C)c1NC(=O)c1sccc1SCc1cccc(C(F)(F)F)c1 | nt | 31.1 | 52.6* | 3.5 | 37.0*
CCOC(=O)c1c(C)oc2c1c(CN1CCN(CCO)CC1)c(O)c1ccccc12 | -4.8 | nt | nt | 7.3 | nt
COc1ccc(OC)c(NC(=O)C2CCCN(S(=O)(=O)c3cccc4cccnc34)C2)c1 (stereo not drawn) | 2.8 | 74.4* | -21.3 | -10.0 | -6.9
O=C(Nc1nccs1)c1ccc(COc2c(F)c(F)cc(F)c2F)o1 | -3.1 | 8.0 | -8.2 | nt | -9.8
CSc1nc2ccc(NC(=O)NC(=O)c3c(F)cccc3F)cc2s1 | 0.5 | 16.7 | -7.7 | 18.9* | -24.4
Cc1nc([N+](=O)[O-])cn1CC(Cl)Cn1cc([N+](=O)[O-])nc1C | -9.2 | nt | nt | nt | nt
CC(C)OCCCNc1nc(-c2ccccc2)nc2ccccc12 | -12.9 | 51.5* | -17.2 | -17.5 | 23.3
CC1Oc2ccccc2N(CC(=O)NC2CCCC2)C1=O (stereo not drawn) | -3.5 | 9.9 | -14.8 | -1.5 | -15.1
CCC(=O)Nc1cc(Cl)ccc1N1CCN(C(=O)CC)CC1 | 2.2 | 7.5 | -19.8 | -6.6 | -23.8
COc1ccc(C2OC3=C(Nc4cc(C)c(C)cc4N3)C2=O)cc1 (stereo not drawn) | -8.8 | 20.8 | -6.7 | 2.6 | -19.0
COc1ccc2c(C#CCCO)c(-c3ccc(S(C)(=O)=O)cc3)sc2c1 | -2.7 | 3.6 | 6.5 | nt | 6.2
NC(=O)c1oc2ccccc2c1NC(=O)c1nc2ccccc2s1 | -1.2 | 23.3 | -22.4 | 8.2 | -11.8
CCc1nnc(N/N=C/c2cc(Br)c(O)cc2O)n1N | -10.2 | 72.3* | -2.2 | -9.6 | -16.4
CC(=O)NS(=O)(=O)c1ccc2c(c1)C(=O)c1cc(S(=O)(=O)NC(C)=O)ccc1-2 | -1.7 | 58.0* | -10.2 | 12.3 | -13.1
Cc1ccc(C(=O)NCCn2cc(SCC(=O)Nc3nnc(C)s3)c3ccccc32)cc1 | nt | 16.8 | -14.4 | 19.3* | -24.4
Cn1c(CNC(=O)CCNC(=O)c2cccc(Br)c2)cc(=O)n(C)c1=O | 2.1 | 17.1 | -8.0 | -9.1 | -19.0
O=C1c2cccc3c(N4CCCCC4)ccc(c23)C(=O)N1c1ccccc1O | -2.5 | 12.8 | 51.8* | -12.0 | 54.3*
SMILES | GalR3 antag | OX1R antag-1 | CHO parental Ca | GPR7 antagonist | OX1R antag-2
N#C/C(=N\Nc1ccc(Cl)cc1)C(=O)c1ccccc1 | -2.7 | 59.7* | 32.2 | 1.1 | 25.2
Cc1ccc(/C=N\NC(=O)c2cc([N+](=O)[O-])cc([N+](=O)[O-])c2)o1 | 0.5 | 65.4* | -9.9 | 7.5 | -25.0
O=C1c2cccc(OCC(=O)N3CCCc4ccccc43)c2CCN1Cc1ccccc1 | -4.9 | 8.1 | -5.4 | 22.1* | -20.8
CCc1nnc2n1N=C(c1ccc([N+](=O)[O-])cc1)CS2 | -1.7 | 56.1* | -10.9 | -11.4 | -11.8
COc1ccc(CCN2CC(C(=O)NCc3cn(C)nc3C)CCC2=O)cc1 (stereo not drawn) | -2.4 | nt | nt | nt | nt
O=C(Nc1cccc(O)c1)N1CCOCC1 | -2.6 | 13.5 | 9.8 | -9.1 | -10.4
